Assay outcomes from PubChem BioAssay.
Shown are actives, neighbours in structure and some others; about 3.4% of the full set was active somewhere.
CHRM1 agonist = human M1 muscarinic receptor agonists, primary screen, Fluo-8 calcium fluorescence, CHO-K1 cells, HTS | 0.33% of 360,000 active | CHO-K1 hM1, agonist mode; 0% DMSO, 100% acetylcholine EC100 | activation, % at 3 µM | Muscarinic acetylcholine receptor M1 (Homo sapiens), P11229 | AID 588814, 2011;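 active = activation above the run's mean compound activation plus 3 SD, cut at about 16% in these data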;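 also: peak over basal fluorescence ratio within a 140 s kinetic read after compound addition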
TAAR1 ag = human TAAR1 agonists, primary screen, Fluo-8 calcium fluorescence, CHO RD-HGA16 cells. AID 624467, 2012. vehicle wells 0%, saturating PEA agonist 100%. activation, % at 3 µM. Trace amine-associated receptor 1 (Homo sapiens), Q96RJ0. 0.99% of 360,000 active;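 active = activation above the mean activation of all test compounds in the run plus 3 SD, cut at about 38% in these data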
Target sequence (Q96RJ0 whole entry, looked up): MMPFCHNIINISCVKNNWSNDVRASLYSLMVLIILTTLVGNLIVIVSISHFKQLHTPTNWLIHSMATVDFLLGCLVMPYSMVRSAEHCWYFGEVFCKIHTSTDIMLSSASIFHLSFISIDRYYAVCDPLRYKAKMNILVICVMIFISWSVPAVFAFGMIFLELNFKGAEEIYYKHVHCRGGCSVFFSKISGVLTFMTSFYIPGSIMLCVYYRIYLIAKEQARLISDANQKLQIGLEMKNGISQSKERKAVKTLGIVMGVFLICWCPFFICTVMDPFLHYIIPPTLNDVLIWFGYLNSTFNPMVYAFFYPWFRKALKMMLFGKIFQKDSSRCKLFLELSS
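System: CHO-derived RD-HGA16 cells with stable Gα16 and human TAAR1. Times: 17-24 h plating, Fluo-8 75 min 37 °C, 30 min RT. Measured by: calcium-sensitive Fluo-8 signal, excitation 470-495, emission 515-575 nm. Read-out basis: % activation relative to PEA EC100 response. Control set: DMSO and PEA EC100. Repeats: no replicates (n 1).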
TAAR1 antagonist = human TAAR1 antagonists, primary screen, Fluo-8 calcium fluorescence, CHO RD-HGA16 cells; Trace amine-associated receptor 1 (Homo sapiens), Q96RJ0; antagonist; inhibition, % at 3 µM; 1.5% of 360,000 active; AID 624466, 2012;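 active = inhibition above a per-plate cutoff, the mean inhibition of test compounds on that plate plus 3 SD, cut at about 49% in these data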
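Test system – hTAAR1-expressing CHO RD-HGA16 cells, Gα16-coupled · Reagent – β-PEA at EC80 concentration, post-compound challenge · Compound dosing – 3 µM, single point · Timing – 140 s kinetic read after compound, 140 s after agonist · Detection – Fluo-8 intracellular calcium dye fluorescence, real-time kinetic reads · Control set – DMSO and EC80 PEA controls · Repeats – n of 1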
M1 PAM = human M1 muscarinic receptor positive allosteric modulators, primary screen, CHO-K1 cells, Fluo-8 calcium fluorescence, 1536-well; Muscarinic acetylcholine receptor M1 (Homo sapiens), P11229; CHO-K1 hM1, ACh EC20; 0% = ACh EC20, 100% = maximal ACh; activation, % at 3 µM; 0.088% of 360,000 active; AID 588819, 2011; in the data active = activation above about 19%, passing the limit was not always enough
CHRM1 antagonist = human M1 muscarinic receptor antagonists, primary screen, CHO-K1 cells, Fluo-8 calcium fluorescence, 1536-well. CHO-K1 hM1, ACh EC80 antagonist. AID 588852, 2011. inhibition, % at 3 µM. 1.3% of 360,000 active. Muscarinic acetylcholine receptor M1 (Homo sapiens), P11229;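 active = percent inhibition above its own plate's cutoff, namely the mean of that plate's compound wells plus 3 SD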;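 also: peak over basal fluorescence ratio during 140 s after agonist addition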
TAAR1 ag confirm = human TAAR1 agonists, retest of hits, confirmation, Fluo-8 calcium fluorescence, CHO RD-HGA16 cells. shares compounds with TAAR1 ag. scaled: DMSO 0%, maximal phenethylamine 100%. activation, % at 3 µM. 82% of 2,400 active. AID 651783, 2012;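 active = activation above a cutoff set at the run's mean compound activation plus 3 SD, cut at about 39% in these data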
Ga16 nonsel ag = nonselective calcium mobilization agonists, CHO-Ga16 cells, counter-screen for hTAAR1 agonist project, cell-based, fluorescence, CHO-Ga16 parental line. AID 651787, 2012. Fluo-8 calcium fluorescence; normalized to maximal ATP response, DMSO zero. activation, % at 3 µM. shares compounds with TAAR1 ag. 50% of 2,400 active;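 active = activation above the run cutoff, the mean activation over all tested wells plus 3 SD, cut at about 12% in these data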
TAAR1 desens = TAAR1 desensitization by agonist hits, confirmation, counter-screen for TAAR1 agonist project, cell-based, fluorescence, tachyphylaxis; inhibition, % at 3 µM; shares compounds with TAAR1 ag; AID 651951, 2012; CHO RD-HGA16 hTAAR1, Fluo-8 calcium, beta-PEA response inhibition; 46% of 2,400 active;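 active = inhibition above the run cutoff, the mean inhibition of all test compounds plus 3 SD, cut at about 49% in these data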;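 also: beta-PEA stimulus applied at its EC80; loss of beta-PEA calcium signal after compound pretreatment read as receptor desensitization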
Ga16 nonsel ant = inhibition of ATP-evoked calcium response in CHO-Ga16 cells, counter-screen for TAAR1 agonist project, cell-based, fluorescence | inhibition, % at 3 µM | shares compounds with TAAR1 ag | 39% of 2,400 active | CHO-Ga16 ATP-induced calcium, Fluo-8 fluorescence;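 active = inhibition above the plate's mean compound inhibition plus 3 SD, computed per plate, cut at about 22% in these data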
Each line names hits and unclear results; the compound was inactive in the other large screens (follow-up assays come after a bar, where shown).

Cc1oc(-c2cccs2)nc1CS(=O)CC(=O)NCCc1ccccc1 (stereo unspecified)	TAAR1 ag 58 | TAAR1 ag confirm 73 | Ga16 nonsel ag inactive | TAAR1 desens inactive | Ga16 nonsel ant inactive
O=C(Nc1ccccc1)N1CCc2ccccc2C1	TAAR1 ag 48 | TAAR1 ag confirm 54 | Ga16 nonsel ag inactive | TAAR1 desens inactive | Ga16 nonsel ant inactive
O=C(CSc1nccc(=O)[nH]1)N1CCc2ccccc2C1	none (no result: TAAR1 ag, TAAR1 antagonist) | Ga16 nonsel ag inactive | Ga16 nonsel ant inactive
Cn1c(C(=O)N2CCN(c3nc4ccccc4s3)CC2)cc2sccc21	TAAR1 ag 45.9 | TAAR1 ag confirm inactive | Ga16 nonsel ag 14.4 | TAAR1 desens inactive | Ga16 nonsel ant 24.6
CCN(CC)c1ccc(C(=O)NNC(=O)CCl)cc1	none
COc1ccc(OC)c(S(=O)(=O)NCC2CCN(C(=O)C(=O)c3cccs3)CC2)c1	none (no result: CHRM1 agonist, M1 PAM, CHRM1 antagonist)
C[C@@H](C(=O)NCCc1ccccc1)N1C(=O)N2CCc3c([nH]c4ccccc34)[C@@]2(C)C1=O	TAAR1 ag 71, TAAR1 antagonist 68 | TAAR1 ag confirm 68 | Ga16 nonsel ag inactive | TAAR1 desens inactive | Ga16 nonsel ant inactive
CC1CCc2c(sc(NS(=O)(=O)c3ccccc3)c2C(=O)OC(C)C)C1 (stereo unspecified)	TAAR1 ag 43 | TAAR1 ag confirm inactive | Ga16 nonsel ag 19 | TAAR1 desens inactive | Ga16 nonsel ant 26
CCOC(=O)c1c(NC(=O)CN2C(=O)NC(C)(c3ccc(OC(F)F)cc3)C2=O)sc(C)c1C (stereo unspecified)	CHRM1 agonist 18.1, TAAR1 ag 87.2, TAAR1 antagonist 53.3 | TAAR1 ag confirm 97.5 | Ga16 nonsel ag 42.0 | TAAR1 desens 85.7 | Ga16 nonsel ant 51.5
CCN(CC)c1ccc(C(=C2C=CC(=[N+](CC)CC)C=C2)c2ccc(N(CC)CC)cc2)cc1	TAAR1 ag 50, TAAR1 antagonist 95, CHRM1 antagonist 46 | TAAR1 ag confirm 68 | Ga16 nonsel ag 45 | TAAR1 desens 92 | Ga16 nonsel ant 84
COCCCn1c(SC(C)C(=O)NC2CC2)nc2ccccc2c1=O (stereo unspecified)	none
Cc1cc(NC(=O)CN2C(=O)NC(C)(c3ccc(OC(F)F)cc3)C2=O)no1 (stereo unspecified)	CHRM1 agonist 17.2, TAAR1 ag 83.3 | TAAR1 ag confirm inactive | Ga16 nonsel ag inactive | TAAR1 desens inactive | Ga16 nonsel ant inactive
CCCCCCCCCCn1c2c(c(=N)c3c1CCC3)CCC2	TAAR1 ag 47, CHRM1 antagonist 35 | TAAR1 ag confirm 52 | Ga16 nonsel ag 23 | TAAR1 desens inactive | Ga16 nonsel ant 37
COC(=O)c1nc[nH]c1[N+](=O)[O-]	none
CCc1ccc(N2CN(CCc3ccccc3)CNC2=S)cc1	TAAR1 ag 95, TAAR1 antagonist 59 | TAAR1 ag confirm 83 | Ga16 nonsel ag inactive | TAAR1 desens 68 | Ga16 nonsel ant inactive
COc1ccc(CCn2c(C3CCCCC3)nc3c(c(=O)c4ccccc4n3C)c2=O)cc1	TAAR1 ag 111, TAAR1 antagonist 96 | TAAR1 ag confirm 65 | Ga16 nonsel ag 61 | TAAR1 desens 78 | Ga16 nonsel ant 64
COCc1cc(C)nc(SCC[N+](C)(C)CC(=O)Nc2ccccc2)c1C#N	none
S=C1NCN(CCc2ccccc2)CN1	TAAR1 ag 87 | TAAR1 ag confirm 101 | Ga16 nonsel ag 22 | TAAR1 desens inactive | Ga16 nonsel ant inactive
Cc1nc2ccccc2n1C(C)c1nc2ccccc2n1CC(=O)c1ccc(OC(F)(F)F)cc1 (stereo unspecified)	none (no result: CHRM1 agonist, M1 PAM, CHRM1 antagonist)
O=C(O)c1cccc(N2C(=O)c3cccc4c(Cl)ccc(c34)C2=O)c1	none
C=CCn1c(=O)/c(=C/c2ccc(O)cc2)s/c1=C(/C#N)c1nnc2n1CCCCC2	none
O=c1c2ccccc2nc(SCCN2CCOCC2)n1CCc1ccccc1	none
CN(CCc1ccccc1)C(C(=O)c1ccc2c(c1)OCO2)c1nnnn1-c1ccccc1NC(=O)OC(C)(C)C (stereo unspecified)	TAAR1 ag 86, TAAR1 antagonist 78 (no result: CHRM1 agonist, M1 PAM, CHRM1 antagonist) | TAAR1 ag confirm 85 | Ga16 nonsel ag inactive | TAAR1 desens 82 | Ga16 nonsel ant inactive
COc1ccc(-c2cc(NC(=O)Cc3c(C)[nH]c4ccccc34)ccc2Nc2cccnc2)cc1F	none (no result: CHRM1 agonist, M1 PAM, CHRM1 antagonist)
O=C(Nc1ccccc1)c1cc(C2CCCN(C(=O)CCc3ccccc3)C2)on1 (stereo unspecified)	none
CCOC(=O)c1ccc(NC(=S)N2CCSC2c2ccc(Br)cc2)cc1 (stereo unspecified)	CHRM1 agonist 34, TAAR1 ag 138, TAAR1 antagonist 103, CHRM1 antagonist 33 | TAAR1 ag confirm 130 | Ga16 nonsel ag 93 | TAAR1 desens 102 | Ga16 nonsel ant 85
COc1ccccc1CCNC(=O)C1CCCO1 (stereo unspecified)	TAAR1 ag 43 | TAAR1 ag confirm 73 | Ga16 nonsel ag inactive | TAAR1 desens inactive | Ga16 nonsel ant inactive
COc1ccc(C=NN(C)C(=O)Nc2cccc(Cl)c2)cc1OC	none (no result: CHRM1 agonist, M1 PAM, CHRM1 antagonist)
CC(C)CN1CCN=C1Nc1ccccc1	none
CN(C)C(CNC(=O)c1ccc(NS(=O)(=O)c2ccc(F)cc2)cc1)c1ccco1 (stereo unspecified)	none
CC(C)(C)n1nnnc1C(c1cc2ccccc2o1)N1CCOCC1 (stereo unspecified)	none (no result: CHRM1 agonist, M1 PAM, CHRM1 antagonist)
